# Screens as filed in PubChem.
# Only some compounds are listed: those with a hit (about 12% of all), similar ones and a draw of the others.
# KCC2 mod = modulates chloride dependent transport by human KCC2; Q9H2X9; AID 1456; KCC2 cells, thallium flux FluoZin-2 fluorescence; 2.2% of 190,000 active; B-score of Tl+ flux slope (higher = more flux/activation; lower = inhibition) at 10 µM;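 active = thallium flux slope and its plate-corrected score both differing from the plate sample mean at a set confidence after two filtering rounds, in either direction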;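 note: slope of fluorescence scaled to starting intensity during 10 to 20 s after thallium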
# Target sequence (Q9H2X9 whole entry, looked up): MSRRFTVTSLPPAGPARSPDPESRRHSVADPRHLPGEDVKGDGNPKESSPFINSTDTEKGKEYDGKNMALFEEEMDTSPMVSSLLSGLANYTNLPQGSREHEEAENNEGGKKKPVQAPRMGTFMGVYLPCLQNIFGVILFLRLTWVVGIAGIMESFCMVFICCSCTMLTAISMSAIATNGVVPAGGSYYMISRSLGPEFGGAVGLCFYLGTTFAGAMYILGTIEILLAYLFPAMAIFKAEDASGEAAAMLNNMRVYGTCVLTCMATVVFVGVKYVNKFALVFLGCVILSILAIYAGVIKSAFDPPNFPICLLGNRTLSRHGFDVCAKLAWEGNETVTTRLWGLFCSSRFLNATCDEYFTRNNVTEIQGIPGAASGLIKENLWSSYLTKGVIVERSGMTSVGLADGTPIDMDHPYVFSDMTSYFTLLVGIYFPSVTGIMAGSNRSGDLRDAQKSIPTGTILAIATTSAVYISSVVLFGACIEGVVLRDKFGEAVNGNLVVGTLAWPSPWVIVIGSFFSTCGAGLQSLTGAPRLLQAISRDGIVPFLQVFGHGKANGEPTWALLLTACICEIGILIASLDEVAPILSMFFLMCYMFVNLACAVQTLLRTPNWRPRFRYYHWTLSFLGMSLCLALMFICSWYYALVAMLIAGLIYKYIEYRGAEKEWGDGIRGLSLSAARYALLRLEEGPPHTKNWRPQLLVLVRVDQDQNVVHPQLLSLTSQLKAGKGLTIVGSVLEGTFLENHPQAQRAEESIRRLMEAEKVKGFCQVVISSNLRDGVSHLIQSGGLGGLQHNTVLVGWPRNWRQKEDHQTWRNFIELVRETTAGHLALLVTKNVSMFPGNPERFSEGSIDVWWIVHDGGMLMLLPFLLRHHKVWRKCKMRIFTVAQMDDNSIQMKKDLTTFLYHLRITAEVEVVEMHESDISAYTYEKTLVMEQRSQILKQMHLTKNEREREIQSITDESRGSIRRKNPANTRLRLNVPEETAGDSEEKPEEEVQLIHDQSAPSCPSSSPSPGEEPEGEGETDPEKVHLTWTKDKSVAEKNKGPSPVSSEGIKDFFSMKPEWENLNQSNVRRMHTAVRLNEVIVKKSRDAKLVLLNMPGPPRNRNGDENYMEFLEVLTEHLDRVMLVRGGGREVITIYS
# L major viab = inhibitors of Leishmania major promastigote growth; AID 1063; inhibition, % at 10 µM; 9% of 200,000 active; Leishmania major promastigotes, resazurin fluorescence viability; in the data active = inhibition above about 50%;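 note: promastigotes grown with compound for 44 hours at 28 °C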
# Diaph act CS = diaphorase activation or chemical reduction counter-screen; Diaphorase/resazurin coupled assay, resorufin fluorescence, 16 min; active compounds read high; 1 = vehicle wells, 0 = NADH-free wells; activation factor at 20 µM; 0.005% of 190,000 active;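 active = diaphorase activity raised at least twofold by the compound at 20 µM; inactive = activation factor below 2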
#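 Material: purified diaphorase enzyme from Clostridium kluyveri; Also added: 0.114 mM NADH and 0.1 mM resazurin, final amounts; Doses: single compound dose of 20 µM, 1% DMSO final; Times: 16 min enzyme reaction, ambient temperature; Detection: resorufin fluorescence, excitation 544 nm, emission 590 nm; Measure: increased resorufin signal from activators or reducing compounds.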
# Diaphorase inh = diaphorase inhibition or chemical oxidation counter-screen | diaphorase resazurin-to-resorufin fluorescence, NADH, 16 min; bacterial (C. kluyveri) enzyme, not human | inhibition, % at 20 µM | 0.69% of 190,000 active | AID 1217;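 active = primary screen inhibition at 20 µM above a set limit, cut at about 50% in these data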;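 note: plate controls were DMSO with full reaction for no effect and wells lacking NADH for full effect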
#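 Assay system: diaphorase enzyme from Clostridium kluyveri; Input: enzyme working solution with 0.14 U/mL diaphorase; Timing: 16 min at room temperature; Technique: resorufin fluorescence, excitation 544 nm, emission 590 nm; Benchmarks: positive control minus NADH, DMSO neutral control.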
# WT yeast gro inh = growth inhibition of WT yeast, mitochondrial fusion screen. mitochondrial fusion phenotypic screen, WT strain. inhibition, % at 10 µM. 2.1% of 190,000 active. AID 1362; in the data active = inhibition above about 58%; tested in S. cerevisiae
# ROMK primary = modulates human ROMK potassium channel activity | P48048 | Tet-inducible ROMK, thallium flux fluorescence; actives lie on both sides | 2% of 130,000 active | B-score at 10 µM | AID 1918;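 active = signal ratio slope over the read window, or its plate-corrected B-score, at least 3 SD from the plate mean, either direction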;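 note: B-score of the F/F0 ratio slope over 7 to 12 s after thallium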
# KCC2 sec1 = KCC2 (human) modulation, secondary assay; shares compounds with KCC2 mod; HEK293-KCC2, thallium flux, FluoZin2 fluorescence; active compounds read high; normalised thallium flux (F/F0 slope) at 10 µM; 15% of 3,700 active; AID 1713;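 active = thallium flux slope above the same plate's solvent-only control mean plus 3 SD; inconclusive = the two replicate wells disagree; inactive = no significant difference from solvent-only control wells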
# KCC2 bumet counter = bumetanide-insensitive thallium flux in KCC2 cells with ouabain, counter-screen; shares compounds with KCC2 mod; HEK293-KCC2 + bumetanide/ouabain, thallium flux FluoZin2; active compounds read high; normalized thallium flux at 10 µM; 49% of 3,700 active; AID 1714;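 active = thallium entry rate above the same plate's blocked-transporter control wells by more than 3 SD; inconclusive = the two repeat wells disagree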;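 note: raw slope of fluorescence over initial fluorescence between 10 and 20 s after thallium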
# KCC2 sec2 = confirmation of human KCC2 transport modulators. shares compounds with KCC2 mod. HEK293-KCC2, thallium flux FluoZin2 fluorescence; actives lie on both sides; F/F0 rise rate, 10–20 s post-thallium. normalized thallium flux at 10 µM. 23% of 3,700 active;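 active = thallium flux slope more than 3 SD above or below the plate's solvent-only control mean, mostly below; inconclusive = the two repeat wells disagreed; inactive = no significant shift from solvent-only controls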;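 note: raw slope with 0.1% DMSO as baseline and bumetanide as block control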
# HEK293 Tl flux = acts in parental HEK cells, KCC2 counter-screen | thallium flux rate (normalised fluorescence) at 10 µM | AID 1716 | HEK293 parental cells, thallium flux FluoZin2, ouabain; baseline-ratio fluorescence slope, 10–20 s after thallium | 46% of 3,700 active | shares compounds with KCC2 mod;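 active = thallium flux rate significantly above the same plate's solvent-only control wells, beyond their mean plus 3 SD; inconclusive = the two replicate wells gave conflicting results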
# KCC2 retest ouab = confirmation of human KCC2 modulators with ouabain | shares compounds with KCC2 mod | raw Tl+ flux slope (below DMSO = inhibition, above = activation) at 10 µM | HEK293-KCC2, thallium flux FluoZin2 fluorescence; bidirectional: low = inhibitor, high = activator | 48% of 3,700 active | AID 1717;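 active = thallium flux slope beyond 3 SD from same-plate DMSO control mean in most replicates, usually higher, sometimes lower; inconclusive = repeat tests gave conflicting results; inactive = no significant difference from controls in most replicates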;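 note: slope of initial-normalized fluorescence between seconds 10 and 20 after thallium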
# HEK counter2 = parental HEK flux effect, counter-screen 2 | HEK293 parental, thallium flux FluoZin-2 fluorescence slope | thallium flux slope at 10 µM | 33% of 3,700 active | shares compounds with KCC2 mod;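 active = thallium flux slope above the same plate's solvent-control mean plus 3 SD in both duplicate wells; inconclusive = duplicate wells that disagreed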;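 note: run without ouabain in cells lacking the KCC2 cotransporter; slope of fluorescence scaled to its starting value between 10 and 20 s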
# * marks the source's active call; other numbers are inactive results; u = inconclusive; x = not tested or not shown.
SMILES,KCC2 mod,L major viab,Diaph act CS,Diaphorase inh,WT yeast gro inh,ROMK primary,KCC2 sec1,KCC2 bumet counter,KCC2 sec2,HEK293 Tl flux,KCC2 retest ouab,HEK counter2
CCOC(=O)N1CCN(C(=O)c2ccccc2NC(=O)COc2ccccc2C)CC1,-3.3*,-8,0.9,7,6,x,0.0071,0.0049,0.025*,0.0082,0.018,0.01
COC(=O)CSc1snnc1-c1ccc(Cl)cc1Cl,-0.89,-7,0.8,23,10,x,x,x,x,x,x,x
O=C(CSc1ncnc2c1oc1ccccc12)N1CCCc2ccccc21,x,4,0.7,27,42,-2,0.0065,0.0053,0.029,0.0056,0.016*,0.0098
O=c1cc(-c2ccccc2Cl)oc2c([N+](=O)[O-])c(O)cc(O)c12,-6.9*,11,0.9,14,24,-0.79,0.0062,u,0.018*,0.0057*,0.011*,u
O=C(CCc1nnc(CCCc2ccccc2)o1)NC(C1CC1)C1CC1,-0.56,-5,x,x,7,0.057,x,x,x,x,x,x
c1ccc(Nc2nc3ccccc3o2)cc1,0.0078,-1,0.9,12,18,1,x,x,x,x,x,x
COc1ccc(CCNC(=O)CSc2ccc(Br)cc2)cc1OC,-0.94,-2,1.1,-8,1,-2.1,x,x,x,x,x,x
COc1cccc(/C=N/n2cnc3ccccc32)c1OC,-0.16,0,1,2,13,1.1,x,x,x,x,x,x
Cn1cc(C(=O)NCc2cccs2)c(=O)c2cc(S(=O)(=O)N3CCCC3)ccc21,-1.1,12,1.1,-10,-7,-0.34,x,x,x,x,x,x
COCCn1c(SCc2csc(-c3ccccc3)n2)nc2ccccc21,-3.5*,2,0.9,9,40,-1.6,0.0057,0.0049,0.029,0.0051*,0.015*,0.0091
Cc1ccc2sc(NNC(=O)c3cc(-c4cccs4)nc4ccccc34)nc2c1C,-0.22,2,1.1,-7,31,-0.29,x,x,x,x,x,x
O=C(CSc1nnc2scc(-c3ccccc3)n12)c1ccc2c(c1)OCCO2,x,-1,0.8,19,13,x,x,x,x,x,x,x
COc1ccccc1NS(=O)(=O)c1cccc(N2CC(O)=C(c3ccccc3)C2=N)c1,2.1,2,0.9,14,-7,1,x,x,x,x,x,x
NNC(=O)Cn1c(SCc2ccccc2)nc2ccccc21,-3.3*,0,0.9,7,24,-0.083,0.0074,0.0045,0.03,0.0074,0.018,0.0099
O=C(OCc1cc(Cl)ccc1OC(F)F)c1cc(S(=O)(=O)O)ccc1O,-0.54,-11,0.9,14,6,1,x,x,x,x,x,x
O=[N+]([O-])c1ccc(COc2ncnc3ccccc23)cc1,1.1,-6,0.9,10,-8,-0.44,x,x,x,x,x,x
O=C(O)CC/C(=C\c1cccc(NC(=O)c2ccccc2Cl)c1)c1nc2ccccc2s1,-2.3*,-5,1,-1,-12,0.37,0.007,0.0051,u,0.0077,u,0.012
O=C(NN=C1CCCC1)c1sc2ccccc2c1Cl,11*,1,0.9,8,10,0.0025,0.0057,0.023*,0.031,0.022*,u,0.019*
C=CCn1c(SCC(=O)c2ccc(F)cc2)nnc1-c1ccc2c(c1)OCO2,-3.7*,8,1,2,-3,-0.75,0.0077,0.0048,0.031,0.007,0.015*,0.011
O=C(CN1CCC(NC(=O)c2cccc(F)c2)CC1)NCc1ccccc1F,x,2,1,3,-1,-0.63,0.0089,0.0068,0.031,0.0073,0.033,0.01
O=C(O)CC(=O)NC12CC3CC(CC(C3)C1)C2,0.31,2,1,-3,-2,0.19,0.0092,0.0062,0.035,0.0079,0.022,u
Cc1sc(NC(=O)c2ccc(OCC(C)C)cc2)c(C(N)=O)c1-c1ccc(Cl)cc1Cl,-0.95,27,0.8,24,9,0.77,x,x,x,x,x,x
O=C(CSc1nnc(Cc2ccccc2)o1)c1ccccc1,-4.4*,-6,x,x,6,-0.99,0.0051,u,0.024*,0.0073,u,0.011
CCCN1C2CCCC1CC(NC(=O)Nc1cccc(C(C)=O)c1)C2 (stereo not given),-0.23,-5,1,-1,-5,x,x,x,x,x,x,x
CCCN1Cc2cccc(C(=O)Nc3ccc(C)cc3)c2C1=O,x,3,1,3,-5,-0.47,0.0058,0.0043,0.028,0.0073,0.018,0.0099
SMILES,KCC2 mod,L major viab,Diaph act CS,Diaphorase inh,WT yeast gro inh,ROMK primary,KCC2 sec1,KCC2 bumet counter,KCC2 sec2,HEK293 Tl flux,KCC2 retest ouab,HEK counter2
COc1cc(/C=N/NC(=O)C23CC4CC(CC(C4)C2)C3)cc(Br)c1O,0.00032,-4,0.8,22,-2,-0.66,x,x,x,x,x,x
Cc1cc2c(cc1C)-c1nnc(-c3ccc4ccccc4n3)n1C(C)(C)C2,-5*,47,1,1,1,x,0.0065,0.0052,0.03,0.008,0.019,0.011
CC(C)c1onc(C(=O)N(C)Cc2ccccc2)c1[N+](=O)[O-],-1.7,-6,1,-3,14,-0.22,x,x,x,x,x,x
CCSc1nnc(-c2cccnc2)n1Cc1ccco1,-0.43,-3,1,1,-9,x,x,x,x,x,x,x
O=C(NC(=S)Nc1ccccc1N1CCCC1)c1cccs1,79*,x,x,x,x,x,0.029*,0.14*,u,u,0.087*,0.037*
CC1(C)CC(=O)C=C(N2CCNCC2)C1,1.2,-3,1,4,-2,x,x,x,x,x,x,x
COc1ccc(C(=O)N2CCCC(c3ccccc3)C2)cc1 (stereo not given),-4.8*,4,0.8,20,-2,-1,0.0053,0.0073*,0.025*,0.0072,u,0.011
O=C(O)c1ccc(N2CCCCS2(=O)=O)cc1,x,-7,0.9,8,-9,0.44,0.0057,0.0049,0.026*,0.0082,0.019,0.012
